This note sets out measurements from ChEMBL document CHEMBL1155897, “Structure-antitussive activity relationships of naltrindole derivatives. Identification of novel and potent antitussive agents” (J Med Chem, 2008).

Active and inactive are the calls of the source. The rule behind the calls is not given here. Where only a bound is given, the exact number is not on record here.

The target of assay [1] is T1, Kappa-type opioid receptor (Cavia porcellus, UniProt P41144). The experiment in a line: Displacement of […] from kappa opioid receptor in Hartley guinea pig brain membrane. The class given is cell membranes.
Assay [2] addresses T2, Kappa-type opioid receptor (Mus musculus, UniProt P33534). The experiment in a line: Antagonist activity at kappa opioid receptor in electrically-induced ddY mouse vas deferens assessed as effect on U50,488H-induced inhibition of electrically-stimulated contraction at 30 uM. The class given is functional, tissue-based. Conditions: read-out: pA2 (converted). Summed up: (§1)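 Vas deferens from male ddy mice was mounted in a Magnus tube at 37 °C in Krebs-Henseleit gassed with 95% O2/5% CO2 and electrically stimulated. Antagonist was added 20 min before cumulative agonist: DPDPE (δ), U-50,488H (κ) or morphine (µ). Dose ratio is the agonist IC50 with versus without antagonist, as mean of N=4. pA2 = −log([B]/(dose ratio − 1)).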

Assay [3] has as its target T3, Delta-type opioid receptor (Mus musculus, UniProt P32300). The experiment in a line: Antagonist activity at delta opioid receptor in electrically-induced ddY mouse vas deferens assessed as effect on DPDPE-induced inhibition of electrically-stimulated contraction at 30 uM. The class given is functional, tissue-based. Conditions: read-out: pA2 (converted). Summed up: as §1

For assay [4], the target named is T4, Mu-type opioid receptor (Cavia porcellus, UniProt P97266). The experiment in a line: Displacement of [3H]DAMGO from mu opioid receptor in Hartley guinea pig brain membrane. The class given is cell membranes. A digest of the protocol: (§2)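 Brains from 4-week male Hartley guinea pigs were split into forebrain (µ, δ) and cerebellum (κ). Membranes were homogenised in 50 mM Tris-HCl pH 7.4 and held 1 h at 4 °C to remove endogenous ligands.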

For assay [5], the target named is Kappa-type opioid receptor (Homo sapiens) (UniProt P41145). The experiment in a line: Agonist activity at human kappa opioid receptor expressed in HEK293 cells assessed as stimulation of [35S]GTPgammaS binding at 1 uM relative to U69,593. The class given is functional, cell-based. Summed up: (§3)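 Compound was preincubated 20 min at 30 °C, then 60 min with SPA beads. 0.3 nM [35S]GTPγS was added for 30 min.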
A general note: GTPγS is a poorly hydrolysed GTP analogue; its binding reports G protein activation.

Assay [6] can be described thus: Displacement of [3H]NTI from delta opioid receptor in Hartley guinea pig brain membrane. The class given is cell membranes, Cavia porcellus. A digest of the protocol: as §2
For orientation: Loss of bound radioactivity is the signal in a displacement assay; it reports binding, not function.

Assay [7] addresses T5, Mu-type opioid receptor (Mus musculus, UniProt P42866). The experiment in a line: Antagonist activity at mu opioid receptor in electrically-induced ddY mouse vas deferens assessed as effect on morphine-induced inhibition of electrically-stimulated contraction at 30 uM. The class given is functional, tissue-based. Conditions: read-out: pA2 (converted). Summed up: as §1
The target of assay [8] is Delta-type opioid receptor (Homo sapiens) (UniProt P41143). Kind of assay: Agonist activity at human delta opioid receptor expressed in CHO cells assessed as stimulation of [35S]GTPgammaS binding at 1 uM relative to DPDPE. The class given is functional, cell-based. Summed up: as §3
The species entered for assay [9] is Cavia porcellus. Kind of assay: Selectivity for delta opioid receptor over mu opioid receptor in Hartley guinea pig brain membrane. The class given is cell membranes.
Assay [10] has as its target Mu-type opioid receptor (Homo sapiens) (UniProt P35372). Kind of assay: Agonist activity at human mu opioid receptor expressed in CHO cells assessed as stimulation of [35S]GTPgammaS binding at 1 uM relative to DAMGO. The class given is functional, cell-based. Summed up:
as §3

For assay [11], the species on record is Cavia porcellus. The experiment in a line: Selectivity for delta opioid receptor over kappa opioid receptor in Hartley guinea pig brain membrane. The class given is cell membranes.
For assay [12], the system named is Rattus norvegicus. Kind of assay: Antitussive activity in ip dosed Sprague-Dawley rat assessed as reduction in number of capsaicin-induced coughs. The class given is functional.
For assay [13], the target named is T2, Kappa-type opioid receptor. Kind of assay: Antagonist activity at kappa opioid receptor in electrically-induced ddY mouse vas deferens assessed as effect on U50,488H-induced inhibition of electrically-stimulated contraction at 10 uM. The class given is functional, tissue-based. Conditions: read-out: pA2 (converted). A digest of the protocol:
as §1

Assay [14] addresses T5, Mu-type opioid receptor. The experiment in a line: Antagonist activity at mu opioid receptor in electrically-induced ddY mouse vas deferens assessed as effect on […]-induced inhibition of electrically-stimulated contraction at 10 uM. The class given is functional, tissue-based. As to conditions: read-out: pA2 (converted).
Assay [15] concerns Rattus norvegicus. Kind of assay: Antitussive activity in po dosed Sprague-Dawley rat assessed as reduction in number of capsaicin-induced coughs. The class given is functional.
Assay [16] deals with T2, Kappa-type opioid receptor. The experiment in a line: Antagonist activity at kappa opioid receptor in electrically-induced ddY mouse vas deferens assessed as effect on U50,488H-induced inhibition of electrically-stimulated contraction at 100 uM. The class given is functional, tissue-based. As to conditions: read-out: pA2 (converted). A digest of the protocol: as §1
The target in assay [17] is T3, Delta-type opioid receptor. Kind of assay: Antagonist activity at delta opioid receptor in electrically-induced ddY mouse vas deferens assessed as effect on DPDPE-induced inhibition of electrically-stimulated contraction at 100 uM. The class given is functional, tissue-based. Conditions: read-out: pA2 (converted). A digest of the protocol: as §1
The nature of assay [18]: Binding affinity to guinea pig delta opioid receptor. Further details: species or system Cavia porcellus. A digest of the protocol:
as §2

Assay [19] deals with T4, Mu-type opioid receptor. Kind of assay: Binding affinity to guinea pig mu opioid receptor. Summed up:
as §2

Assay [20] addresses T3, Delta-type opioid receptor. The experiment in a line: Antagonist activity at delta opioid receptor in electrically-induced ddY mouse vas deferens assessed as effect on DPDPE-induced inhibition of electrically-stimulated contraction at 10 uM. The class given is functional, tissue-based. Conditions: read-out: pA2 (converted). A digest of the protocol:
as §1

The target in assay [21] is T1, Kappa-type opioid receptor. The experiment in a line: Binding affinity to guinea pig kappa opioid receptor. Summed up:
as §2

The subject of assay [22] is Rattus norvegicus. The experiment in a line: Effect on Sprague-Dawley rat capsaicin-induced cough nodel assessed as increase in number of coughs at 10 mg/kg, sc. The class given is functional, organism-based. More on the design: dose 10 mg/kg.

T4 sequence (P97266 whole entry): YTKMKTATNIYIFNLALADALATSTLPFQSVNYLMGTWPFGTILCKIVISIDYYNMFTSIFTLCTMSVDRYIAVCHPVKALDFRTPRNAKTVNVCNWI
T5 sequence (P42866 whole entry): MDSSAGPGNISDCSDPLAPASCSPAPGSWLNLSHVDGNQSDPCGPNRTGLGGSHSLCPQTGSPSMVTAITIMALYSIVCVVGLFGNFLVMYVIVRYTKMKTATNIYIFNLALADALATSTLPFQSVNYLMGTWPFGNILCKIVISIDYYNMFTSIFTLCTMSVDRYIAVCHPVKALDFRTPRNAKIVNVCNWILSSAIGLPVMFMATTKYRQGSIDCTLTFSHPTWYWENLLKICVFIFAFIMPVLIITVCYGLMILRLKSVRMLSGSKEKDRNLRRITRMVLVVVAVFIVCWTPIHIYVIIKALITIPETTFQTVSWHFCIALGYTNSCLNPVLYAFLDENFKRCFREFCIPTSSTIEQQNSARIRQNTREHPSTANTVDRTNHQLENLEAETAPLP
T1 sequence (P41144 whole entry): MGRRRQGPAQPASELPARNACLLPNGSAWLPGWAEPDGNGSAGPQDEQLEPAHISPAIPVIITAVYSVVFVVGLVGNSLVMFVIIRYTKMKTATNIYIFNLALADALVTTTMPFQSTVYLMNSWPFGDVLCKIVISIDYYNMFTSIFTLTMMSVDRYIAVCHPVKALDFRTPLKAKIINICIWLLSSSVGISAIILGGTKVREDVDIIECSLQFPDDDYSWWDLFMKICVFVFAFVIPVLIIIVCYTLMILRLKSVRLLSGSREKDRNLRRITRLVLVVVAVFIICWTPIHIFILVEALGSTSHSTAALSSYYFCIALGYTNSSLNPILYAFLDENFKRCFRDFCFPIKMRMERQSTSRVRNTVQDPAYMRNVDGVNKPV
T2 sequence (P33534 whole entry): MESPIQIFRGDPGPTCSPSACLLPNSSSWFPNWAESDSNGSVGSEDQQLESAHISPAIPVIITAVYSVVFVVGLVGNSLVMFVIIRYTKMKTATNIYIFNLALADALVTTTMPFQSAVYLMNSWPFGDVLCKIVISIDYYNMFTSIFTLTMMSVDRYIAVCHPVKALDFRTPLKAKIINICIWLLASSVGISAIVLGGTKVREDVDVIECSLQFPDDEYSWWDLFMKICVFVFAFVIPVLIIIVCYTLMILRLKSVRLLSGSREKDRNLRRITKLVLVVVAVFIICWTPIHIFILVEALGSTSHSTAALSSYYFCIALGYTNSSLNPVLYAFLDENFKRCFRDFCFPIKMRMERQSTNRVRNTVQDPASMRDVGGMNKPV
T3 sequence (P32300 whole entry): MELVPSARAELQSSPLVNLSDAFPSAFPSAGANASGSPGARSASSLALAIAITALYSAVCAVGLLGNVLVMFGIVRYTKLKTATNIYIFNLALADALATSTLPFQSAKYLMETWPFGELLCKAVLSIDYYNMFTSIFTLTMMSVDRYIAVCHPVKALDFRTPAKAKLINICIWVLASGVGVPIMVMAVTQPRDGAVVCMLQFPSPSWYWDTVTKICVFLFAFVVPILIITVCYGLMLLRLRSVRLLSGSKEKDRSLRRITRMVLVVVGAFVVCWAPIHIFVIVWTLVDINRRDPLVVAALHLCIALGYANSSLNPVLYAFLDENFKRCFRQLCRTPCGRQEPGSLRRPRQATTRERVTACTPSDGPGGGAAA
Mu-type opioid receptor (Homo sapiens), sequence (P35372 whole entry): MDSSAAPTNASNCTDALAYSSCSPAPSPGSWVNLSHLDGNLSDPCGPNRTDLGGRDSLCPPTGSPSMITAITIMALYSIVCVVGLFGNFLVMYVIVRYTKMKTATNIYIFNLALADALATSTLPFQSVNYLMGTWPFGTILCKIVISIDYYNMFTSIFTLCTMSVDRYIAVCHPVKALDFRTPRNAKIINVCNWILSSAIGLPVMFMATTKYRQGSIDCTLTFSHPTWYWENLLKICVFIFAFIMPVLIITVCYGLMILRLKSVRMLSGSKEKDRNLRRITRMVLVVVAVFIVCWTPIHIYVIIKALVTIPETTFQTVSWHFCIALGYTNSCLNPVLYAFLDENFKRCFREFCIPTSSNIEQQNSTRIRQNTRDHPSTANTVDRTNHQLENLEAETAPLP
Kappa-type opioid receptor (Homo sapiens), sequence (P41145 whole entry): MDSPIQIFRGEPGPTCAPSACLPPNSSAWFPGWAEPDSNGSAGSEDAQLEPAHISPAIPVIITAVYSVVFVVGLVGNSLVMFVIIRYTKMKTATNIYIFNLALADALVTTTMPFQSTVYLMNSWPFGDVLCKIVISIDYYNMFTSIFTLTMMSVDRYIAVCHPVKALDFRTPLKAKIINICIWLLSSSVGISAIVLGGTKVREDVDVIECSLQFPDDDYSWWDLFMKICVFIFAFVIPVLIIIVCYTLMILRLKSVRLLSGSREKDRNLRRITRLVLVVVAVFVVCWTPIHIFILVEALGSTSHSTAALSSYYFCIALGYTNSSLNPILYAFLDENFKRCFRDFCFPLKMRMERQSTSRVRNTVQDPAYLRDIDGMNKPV
Delta-type opioid receptor (Homo sapiens), sequence (P41143 whole entry): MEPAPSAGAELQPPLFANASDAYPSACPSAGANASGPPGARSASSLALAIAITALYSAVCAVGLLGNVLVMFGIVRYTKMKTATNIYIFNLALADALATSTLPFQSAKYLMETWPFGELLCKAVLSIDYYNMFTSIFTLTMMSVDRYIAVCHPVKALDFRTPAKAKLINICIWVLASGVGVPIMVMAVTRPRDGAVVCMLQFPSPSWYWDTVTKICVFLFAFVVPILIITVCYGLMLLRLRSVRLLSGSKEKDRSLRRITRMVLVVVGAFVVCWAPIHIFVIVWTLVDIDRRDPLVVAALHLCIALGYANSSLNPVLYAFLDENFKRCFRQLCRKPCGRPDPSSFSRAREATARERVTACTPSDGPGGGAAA

One may read the Ki as a dissociation constant, usually derived from enzyme kinetics or from competition with a known ligand. Lower therefore signals tighter binding. For the compound `Oc1ccc2c3c1O[C@H]1c4c(c5cccc6c5n4CCC6)C[C@@]4(O)[C@@H](C2)N(CC2CC2)CC[C@]314`, the Ki turned out to be 15.1 nM in [1], 60.6 nM on Mu-type opioid receptor [4] and 0.673 nM in assay [6]. The figures for the Kb (in assay [2]; in assay [3]; at Mu-type opioid receptor [7]) were 27.5 nM, 0.794 nM and 12.6 nM, respectively. The results for the Activity in [5], in assay [8] and in [10] were 26%, -2% and 1%, respectively. Moreover, the Selectivity ratio was found to be 90 in the assay listed under Cavia porcellus [9] and 22 in the assay filed under Cavia porcellus [11].
By ED50 is commonly meant the dose at which the effect has come halfway, by size or by number of responders. Turning to `CCCn1c2c(c3ccccc31)C[C@@]1(O)[C@H]3Cc4ccc(OC)c5c4[C@@]1(CCN3CC1CC1)[C@H]2O5`, in the assay with Rattus norvegicus [12], the ED50 was determined as 0.0148 mg/kg.
Same read-out and setting: then `COc1ccc2c3c1O[C@H]1c4c(c5cccc(C)c5n4C)C[C@@]4(O)[C@@H](C2)N(CC2CC2)CC[C@]314`, with 0.00635 mg/kg.
With `Oc1ccc2c3c1O[C@H]1c4c(c5cccc6c5n4CC6)C[C@@]4(O)[C@@H](C2)N(CC2CC2)CC[C@]314`, the values for the inhibition constant (Ki) (in assay [1]; on Mu-type opioid receptor [4]; in assay [6]) were 7.99 nM, 23.2 nM and 0.295 nM, respectively. In addition, the Kb in assay [2] was 7.94 nM; on Mu-type opioid receptor [7], 15.8 nM. The Activity came to 3% in [5], 26% in [8] and 0% in assay [10]. For the same compound, the Selectivity ratio in the assay filed under Cavia porcellus [9] is 79; in the assay filed under Cavia porcellus [11] it was 27.
With `Oc1ccc2c3c1O[C@H]1c4c(c5cccc6c5n4CCCC6)C[C@@]4(O)[C@@H](C2)N(CC2CC2)CC[C@]314`, the values for the Ki (in assay [1]; on Mu-type opioid receptor [4]; in [6]) were 40 nM, 113 nM and 2.26 nM, respectively. Further, the Kb is 51.3 nM in [13] and 18.2 nM at Mu-type opioid receptor [14]. Besides, the Activity in [5] is 32%; in [8], 20%; in assay [10], -1%. The ED50 with Rattus norvegicus [12] came to 0.0123 mg/kg. Also, the figures for the Selectivity ratio in the assay listed under Cavia porcellus [9] and in the assay filed under Cavia porcellus [11] were 50 and 18, respectively.
Turning to `CCn1c2c(c3cccc(C)c31)C[C@@]1(O)[C@H]3Cc4ccc(OC)c5c4[C@@]1(CCN3CC1CC1)[C@H]2O5`, the Ki in [1] was 4650 nM; on Mu-type opioid receptor [4], greater than 3670 nM; in assay [6], 218 nM. Besides, the Activity in assay [5] turned out to be 21%; in assay [8] it was 47%; in assay [10] it was 1%. Moreover, in the assay on Rattus norvegicus [12], the 50% effective dose (ED50) is 0.00179 mg/kg. The Selectivity ratio is greater than 17 in the assay filed under Cavia porcellus [9] and 21 in the assay listed under Cavia porcellus [11].
Regarding `COc1ccc2c3c1O[C@H]1c4c(c5cccc6c5n4CCC6)C[C@@]4(O)[C@@H](C2)N(CC2CC2)CC[C@]314.CS(=O)(=O)O`, the values for the Ki (in assay [1]; on Mu-type opioid receptor [4]; in assay [6]) were 3290 nM, greater than 3670 nM and 79 nM, respectively. Moreover, the figures for the Activity in assay [5], in assay [8] and in [10] were 8%, 47% and -1%, respectively. The ED50 in the assay on Rattus norvegicus [15] is 0.0064 mg/kg. Also, the Selectivity ratio in the assay listed under Cavia porcellus [9] was greater than 46; in the assay filed under Cavia porcellus [11] it was 42. For the same compound, the Kb in assay [16] was 67.6 nM.
In the case of `Cn1c2c(c3ccccc31)C[C@@]1(O)[C@H]3Cc4ccc(O)c5c4[C@@]1(CCN3CC1CC1)[C@H]2O5`, the ED50 in the assay on Rattus norvegicus [12] was 0.204 mg/kg.
As for `Oc1ccc2c3c1O[C@H]1c4[nH]c5c6c(ccc5c4C[C@@]4(O)[C@@H](C2)N(CC2CC2)CC[C@]314)CCCC6`, the Ki in [1] was 52 nM; at Mu-type opioid receptor [4], 200 nM; in assay [6], 6.32 nM. The Kb was 23.4 nM in assay [17] and 1660 nM in [16]. The figures for the Activity in assay [5], in [8] and in assay [10] were 33%, 19% and -1%, respectively. Moreover, the Selectivity ratio in the assay listed under Cavia porcellus [9] stood at 32; in the assay filed under Cavia porcellus [11], 8.2.
As to `Oc1ccc2c3c1O[C@H]1c4[nH]c5ccccc5c4C[C@@]4(O)[C@@H](C2)N(CC2CC2)CC[C@]314` [NALTRINDOLE], the Ki stood at 7.44 nM in [1]; 12.7 nM on Mu-type opioid receptor [4]; 0.135 nM in assay [6]; 0.217 nM in assay [18]; 27 nM on Mu-type opioid receptor [19]. Moreover, the values for the Activity in assay [5], in assay [8] and in assay [10] were 12%, -3% and 5%, respectively. Moreover, in the assay with Rattus norvegicus [15], the 50% effective dose (ED50) is 1.83 mg/kg. Further, the figures for the Selectivity ratio in the assay listed under Cavia porcellus [9] and in the assay filed under Cavia porcellus [11] were 94 and 55, respectively.
As to `COc1ccc2c3c1O[C@H]1c4c(c5cccc6c5n4CCCC6)C[C@@]4(O)[C@@H](C2)N(CC2CC2)CC[C@]314`, the Ki in assay [1] is 3340 nM; at Mu-type opioid receptor [4], greater than 3670 nM; in assay [6], 274 nM. Also, the Kb is 17 nM in assay [13] and 295 nM in assay [20]. For the same compound, the Activity is 11% in assay [5], 45% in [8] and -1% in assay [10]. For the same compound, the Selectivity ratio was greater than 13 in the assay filed under Cavia porcellus [9] and 12 in the assay listed under Cavia porcellus [11].
Consider `COc1ccc2c3c1O[C@H]1c4[nH]c5ccccc5c4C[C@@]4(O)[C@@H](C2)N(CC2CC2)CC[C@]314`, for which the Ki came to 3910 nM in [21], 6.57 nM in assay [18] and 2510 nM on Mu-type opioid receptor [19].
As for `CN1CC[C@]2(c3cccc(O)c3)Cc3nc4ccccc4cc3C[C@H]2C1` (relative stereo), in the assay on Rattus norvegicus [22], the result was Active.
